How the values were obtained:
Mus musculus [1] = experiment: Number of survivors of DBA2 mice on 30th day after inoculation with L1210 leukemia cell line intravenously at a dose of 70 mg/kg/day; 0/10; assay type: functional; settings: route intravenous
Mus musculus [2] = experiment: Number of survivors of DBA2 mice on 60th day after inoculation with L1210 leukemia cell line intravenously at a dose of 58 mg/kg/day; 0/10; assay type: functional; settings: route intravenous
Mus musculus [3] = experiment: Percent increase in life span at dose 6 mg/kg/day in 7 mice implanted with P388 leukemia cell line for 1,8,15 schedule days from Exp-1; assay type: functional
Mus musculus [4] = experiment: Percent increase in life span of DBA2 mice after inoculation with L1210 leukemia intravenously at a dose of 9 mg/kg per day; assay type: functional; settings: route intravenous
How it was run: (§1)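 Female DBA2 mice inoculated iv on day 0 with 10^4 L1210 cells; drugs given iv as sulfate salts in physiological saline, mostly once on day 1. %ILS from all deaths and survivors as (T/C × 100) − 100; survivors scored on days 30 and 60.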

Mus musculus [5] = experiment: Percent increase in life span of DBA2 mice after inoculation with L1210 leukemia intravenously at a dose of 6 mg/kg per day; assay type: functional; settings: route intravenous; how it was run: as §1
Mus musculus [6] = experiment: Number of survivors of DBA2 mice on 30th day after inoculation with L1210 leukemia cell line intravenously at a dose of 6 mg/kg/day; 0/10; assay type: functional; settings: route intravenous
Mus musculus [7] = experiment: Number of survivors of DBA2 mice on 30th day after inoculation with L1210 leukemia cell line intravenously at a dose of 9 mg/kg/day; 0/10; assay type: functional; settings: route intravenous
Mus musculus [8] = experiment: Percent increase in life span at dose 9 mg/kg/day in 10 mice implanted with P388 leukemia cell line; assay type: functional
How it was run: (§2)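 Female DBA2 mice inoculated iv on day 0 with 10^4 P388 cells; single iv treatment on day 1 with drug as sulfate salt in physiological saline. Survival followed; %ILS from all deaths and survivors as (T/C × 100) − 100, maximal MST 30 days; survivors counted on days 30 and 60. Most experiments confirmed three times.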

Mus musculus [9] = experiment: Number of survivors on 60th day at dose 8 mg/kg/day in 10 mice implanted with P388 leukemia cell line; 0/10; assay type: functional; how it was run: as §2
Mus musculus [10] = experiment: Number of survivors on 30th day at dose 6 mg/kg/day in 10 mice implanted with P388 leukemia cell line; 1/10; assay type: functional
Mus musculus [11] = experiment: Number of survivors of DBA2 mice on 60th day after inoculation with L1210 leukemia cell line intravenously at a dose of 6 mg/kg/day; 0/10; assay type: functional; settings: route intravenous
Mus musculus [12] = experiment: Number of survivors of DBA2 mice on 60th day after inoculation with L1210 leukemia cell line intravenously at a dose of 8 mg/kg/day; 0/10; assay type: functional; settings: route intravenous
Mus musculus [13] = experiment: Number of survivors of DBA2 mice on 60th day after inoculation with L1210 leukemia cell line intraperitoneally at a dose of 2 mg/kg/day; 0/10; assay type: functional; settings: route intraperitoneal
Mus musculus [14] = experiment: Number of survivors of DBA2 mice on 60th day after inoculation with L1210 leukemia cell line intraperitoneally at a dose of 6 mg/kg/day; 0/10; assay type: functional; settings: route intraperitoneal
Mus musculus [15] = experiment: Percent increase in life span of DBA2 mice after inoculation with L1210 leukemia intravenously at a dose of 3 mg/kg per day; assay type: functional; settings: route intravenous; how it was run: as §1
Mus musculus [16] = experiment: Percent increase in life span at dose 11 mg/kg/day in 10 mice implanted with P388 leukemia cell line; assay type: functional; how it was run: as §2
Mus musculus [17] = experiment: Percent increase in life span at dose 3 mg/kg/day in 10 mice implanted with P388 leukemia cell line; assay type: functional; how it was run: as §2
Mus musculus [18] = experiment: Percent increase in life span at dose 4 mg/kg/day in 10 mice implanted with P388 leukemia cell line for 1st scheduled day; assay type: functional
How it was run: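 Female DBA2 mice inoculated iv on day 0 with 10^5 P388 cells; iv dosing of sulfate salts in physiological saline on day 1 only or on days 1, 8 and 15. %ILS from all deaths and survivors as (T/C × 100) − 100, maximal MST 60 days; survivors scored on day 60.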

Mus musculus [19] = experiment: Number of survivors on 60th day at dose 4 mg/kg/day in 10 mice implanted with P388 leukemia cell line; 0/10; assay type: functional
Mus musculus [20] = experiment: Number of survivors on 60th day at dose 11 mg/kg/day in 10 mice implanted with P388 leukemia cell line; 0/10; assay type: functional
Mus musculus [21] = experiment: Percent increase in life span of BDF1 mice after inoculation with P388 leukemia intraperitoneally at a dose of 3 mg/kg per day; settings: P388, ip
Mus musculus [22] = experiment: Percent increase in life span of BDF1 mice after inoculation with P388 leukemia cells intraperitoneally at a dose of 0.33 mg/kg per day for 1-9 scheduled days; settings: P388, ip
Mus musculus [23] = experiment: Number of survivors on 60th day at dose 2 mg/kg/day in 10 mice implanted with P388 leukemia cell line; 0/10; assay type: functional
Mus musculus [24] = experiment: Percent increase in life span of DBA2 mice after inoculation with L1210 leukemia intravenously at a dose of 4.5 mg/kg per day; assay type: functional; settings: route intravenous
Mus musculus [25] = experiment: Percent increase in life span of DBA2 mice after inoculation with L1210 leukemia intravenously at a dose of 2.5 mg/kg per day; assay type: functional; settings: route intravenous; how it was run: as §1
Mus musculus [26] = experiment: Number of survivors of DBA2 mice on 30th day after inoculation with L1210 leukemia cell line intravenously at a dose of 1.5 mg/kg/day; 0/10; assay type: functional; settings: route intravenous
Mus musculus [27] = experiment: Number of survivors on 30th day at dose 2 mg/kg/day in 10 mice implanted with P388 leukemia cell line; 0/10; assay type: functional
Mus musculus [28] = experiment: Number of survivors of DBA2 mice on 60th day after inoculation with L1210 leukemia cell line intravenously at a dose of 4.5 mg/kg/day; 0/10; assay type: functional; settings: route intravenous
Mus musculus [29] = experiment: Number of survivors on 30th day at dose 1 mg/kg/day in 10 mice implanted with P388 leukemia cell line; 0/10; assay type: functional
Mus musculus [30] = experiment: Percent increase in life span of BDF1 mice after inoculation with P388 leukemia intraperitoneally at a dose of 1 mg/kg per day; settings: P388, ip
Mus musculus [31] = experiment: Percent increase in life span of BDF1 mice after inoculation with P388 leukemia cells intraperitoneally at a dose of 0.22 mg/kg per day for 1-9 scheduled days; settings: P388, ip
Mus musculus [32] = experiment: Number of survivors on 60th day at dose 2 mg/kg/day in 10 mice implanted with P388 leukemia cell line for 1st scheduled day; 0/10; assay type: functional
Mus musculus [33] = experiment: Percent increase in life span at dose 2.5 mg/kg/day in 7 mice implanted with P388 leukemia cell line for 1,8,15 scheduled days from Exp-1; assay type: functional
Mus musculus [34] = experiment: Number of survivors on 30th day at dose 3 mg/kg/day in 10 mice implanted with P388 leukemia cell line; 0/10; assay type: functional
Mus musculus [35] = experiment: Number of survivors on 30th day at dose 3 mg/kg/day in 9 mice implanted with P388 leukemia cell line; 0/10; assay type: functional
Mus musculus [36] = experiment: Number of survivors on 30th day at dose 2.5 mg/kg/day in 10 mice implanted with P388 leukemia cell line; 0/10; assay type: functional
Mus musculus [37] = experiment: Number of survivors on 30th day at dose 7 mg/kg/day in 10 mice implanted with P388 leukemia cell line; 0/10; assay type: functional

| Structure (SMILES) | ILS at 9 mg/kg/day (Mus musculus [4]) | ILS at 6 mg/kg/day (Mus musculus [5]) | Survivors (Mus musculus [6]) | Survivors (Mus musculus [7]) | ILS at 9 mg/kg/day (Mus musculus [8]) | Survivors (Mus musculus [9]) | Survivors (Mus musculus [11]) | Survivors (Mus musculus [12]) | Survivors (Mus musculus [13]) | Survivors (Mus musculus [14]) | ILS at 3 mg/kg/day (Mus musculus [15]) | ILS at 3 mg/kg/day (Mus musculus [17]) | ILS at 4 mg/kg/day (Mus musculus [18]) | Survivors (Mus musculus [19]) | ILS at 3 mg/kg/day (Mus musculus [21]) | Survivors (Mus musculus [23]) | ILS at 2.5 mg/kg/day (Mus musculus [25]) | Survivors (Mus musculus [27]) | also measured |
| --- | --- | --- | --- | --- | --- | --- | --- | --- | --- | --- | --- | --- | --- | --- | --- | --- | --- | --- | --- |
| CCOC(=O)[C@H](Cc1c[nH]c2ccccc12)NC(=O)[C@@]1(O)[C@H](O)[C@]2(CC)C=CCN3CC[C@@]4(c5cc([C@@]6(C(=O)OC)C[C@H]7C[N@](CCc8c6[nH]c6ccccc86)C[C@](O)(CC)C7)c(OC)cc5N(C)[C@@]14C)[C@@H]32 | – | – | – | – | – | – | – | – | – | – | – | – | – | – | – | – | – | – | Survivors (Mus musculus [1]): 0; Survivors (Mus musculus [2]): 0 |
| CCOC(=O)[C@@H](NC(=O)[C@@]1(O)[C@H](O)[C@]2(CC)C=CCN3CC[C@@]4(c5cc([C@@]6(C(=O)OC)C[C@H]7C[N@](CCc8c6[nH]c6ccccc86)C[C@](O)(CC)C7)c(OC)cc5N(C)[C@@]14C)[C@@H]32)[C@@H](C)CC | 64% | 41.3% | 0 | 0 | 34% | 0 | 0 | 0 | – | – | – | – | – | – | – | – | – | – | ILS at 6 mg/kg/day (Mus musculus [3]): 150%; Survivors (Mus musculus [10]): 1 |
| CC[C@]1(O)C[C@@H]2CN(CCc3c([nH]c4ccccc34)[C@@](C(=O)OC)(c3cc4c(cc3OC)N(C)[C@H]3[C@@](O)(C(=O)OC)[C@H](OC(C)=O)[C@]5(CC)C=CCN6CC[C@]43[C@@H]65)C2)C1 [VINBLASTINE] | -21.6% | 24.7% | 0 | 0 | 49.5% | – | 0 | 0 | 0 | 0 | 30.3% | 30.8% | 52% | 0 | 63% | – | – | – | ILS at 11 mg/kg/day (Mus musculus [16]): -40%; Survivors (Mus musculus [20]): 0; ILS at 0.33 mg/kg/day (Mus musculus [22]): 74% |
| CC[C@]1(O)C[C@H]2CN(CCc3c([nH]c4ccccc34)[C@@](C(=O)OC)(c3cc4c(cc3OC)N(C=O)[C@H]3[C@@](O)(C(=O)OC)[C@H](OC(C)=O)[C@]5(CC)C=CCN6CC[C@]43[C@@H]65)C2)C1 [VINCRISTINE] | – | – | – | – | – | – | – | – | – | – | 28.8% | – | – | – | – | 0 | 30% | 0 | ILS at 4.5 mg/kg/day (Mus musculus [24]): 20%; Survivors (Mus musculus [26]): 0; Survivors (Mus musculus [28]): 0; Survivors (Mus musculus [29]): 0; ILS at 1 mg/kg/day (Mus musculus [30]): 47%; ILS at 0.22 mg/kg/day (Mus musculus [31]): 146% |
| CC[C@]1(O)C[C@@H]2CN(CCc3c([nH]c4ccccc34)[C@@](C(=O)OC)(c3cc4c(cc3OC)N(C)[C@H]3[C@@](O)(C(N)=O)[C@H](O)[C@]5(CC)C=CCN6CC[C@]43[C@@H]65)C2)C1 [VINDESINE] | – | – | – | – | – | 0 | – | – | 0 | 0 | – | 23% | 43% | 0 | 89% | 0 | 13.3% | 0 | Survivors (Mus musculus [32]): 0; ILS at 2.5 mg/kg/day (Mus musculus [33]): 31%; Survivors (Mus musculus [34]): 0; Survivors (Mus musculus [35]): 0; Survivors (Mus musculus [36]): 0; Survivors (Mus musculus [37]): 0 |

Source: ChEMBL document CHEMBL1122917, “Vinblastin-23-oyl amino acid derivatives: chemistry, physicochemical data, toxicity, and antitumor activities against P388 and L1210 leukemias” (J Med Chem, 1985)
